Assay results as given in ChEMBL document CHEMBL3745661, “Allosteric inhibitors of Coxsackie virus A24 RNA polymerase” (Bioorg Med Chem, 2016).
Active and inactive are the calls of the source. No cut-off for these calls is given here.

What was measured:
[1] = system: Coxsackievirus A24; experiment: Inhibition of Coxsackievirus A24 RNA polymerase 3D-POL assessed as reduction in uridylylated VPg level at 25 uM after 60 mins by SDS-PAGE analysis
Method in brief: (§1)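 Purified CVA24 3Dpol (1–2 µg) incubated at 30°C with 1 µg synthetic VPg, 0.5 µg polyA template, 10 µM UTP plus α-32P-UTP, and 0.5 mM Mn(II) acetate in 50 mM HEPES pH 7.5, 8% glycerol. Compounds were diluted from DMSO stocks in that buffer first. Reactions were stopped on ice, run on 16% urea Tris-Tricine SDS-PAGE, and VPgpU and VPgpolyU were phosphorimaged relative to DMSO or buffer controls.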

[2] = system: Coxsackievirus A24; experiment: Inhibition of Coxsackievirus A24 RNA polymerase 3D-POL assessed as reduction in VPgpolyU level at 25 uM after 60 mins by SDS-PAGE analysis; method in brief: as §1
[3] = Lipophilicity, log P of the compound; assay type: physicochemical; details: octanol/water
[4] = system: Dengue virus; experiment: Inhibition of Dengue virus RNA polymerase NS5 assessed as reduction in polyU formation at 10 uM by SDS-PAGE analysis
[5] = system: Coxsackievirus A24; experiment: Inhibition of Coxsackievirus A24 RNA polymerase 3D-POL assessed as reduction in VPgpolyU level at 10 uM by SDS-PAGE analysis; method in brief: as §1
[6] = system: Coxsackievirus A24; experiment: Inhibition of Coxsackievirus A24 RNA polymerase 3D-POL assessed as reduction in uridylylated VPg level at 10 uM by SDS-PAGE analysis; method in brief: as §1
[7] = system: Dengue virus; experiment: Inhibition of Dengue virus RNA polymerase NS5 assessed as reduction in polyU formation at 20 uM by SDS-PAGE analysis
[8] = system: Coxsackievirus A24; experiment: Inhibition of Coxsackievirus A24 RNA polymerase 3D-POL assessed as reduction in VPgpolyU level at 20 uM by SDS-PAGE analysis; method in brief: as §1
[9] = system: Coxsackievirus A24; experiment: Inhibition of Coxsackievirus A24 RNA polymerase 3D-POL assessed as reduction in uridylylated VPg level at 20 uM by SDS-PAGE analysis; method in brief: as §1

Row | SMILES | inhibition [1] | inhibition [2] | logP [3] | further results
1 | O=S(=O)(NNc1cnc2ccccc2n1)c1ccccc1C(F)(F)F | inactive | inactive | 3.23 | 
2 | CC(C)COc1ccc(NS(=O)(=O)c2ccc3c(c2)oc(=O)n3C)cc1Cl |  |  | 3.77 | 
3 | c1ccc2c(c1)c1ccccc1c1nn3nnnc3nc21 | inactive | inactive | 3.16 | 
4 | O=C1/C(=C/c2ccc3c(c2)OCO3)CCC/C1=C\c1ccc2c(c1)OCO2 | inactive | inactive | 4.75 | 
5 | COC(=O)c1cc(=O)c2cc(NC(=O)c3ccc(OC(F)(F)F)cc3)ccc2[nH]1 | inactive | inactive | 2.78 | 
6 | O=C(CSc1nc2ccccc2o1)N1c2ccccc2Sc2ccccc21 | inactive | inactive | 6.09 | 
7 | O=S(=O)(NCc1cc(F)cc2c1OCOC2)c1cccc2nonc12 | inactive | inactive | 2.2 | 
8 | O=S(=O)(c1ccccc1)N1CCN(C2c3ccccc3-c3ccccc32)CC1 | inactive | inactive | 4.26 | 
9 | CCOc1ccc(Oc2ccc(NS(=O)(=O)c3ccc4c(c3)oc(=O)n4C)cc2)cc1 |  |  | 4.17 | 
10 | O=S(=O)(NC1CCCc2ccccc21)c1cccc2nonc12 (configuration not stated) | inactive | inactive | 3.28 | 
11 | Cn1c(=O)oc2cc(S(=O)(=O)N(CCC(N)=O)c3ccccc3)ccc21 |  |  | 1.23 | 
12 | Cn1c(=O)oc2cc(S(=O)(=O)Nc3ccccc3Sc3ccccc3)ccc21 |  |  | 3.91 | 
13 | O=C(Nc1ccc2oc3ncccc3c(=O)c2c1)c1ccc([N+](=O)[O-])cc1 | inactive | inactive | 3.5 | 
14 | O=C(Nc1ccc(OC(F)(F)F)cc1)N1CCN(c2ncccn2)CC1 | inactive | inactive | 2.96 | 
15 | COC(=O)Nc1nc2cc(-c3nnc(O)c4ccccc34)ccc2[nH]1 | inactive | inactive | 2.53 | 
16 | COc1ccc(-c2nc3cc4c(cc3o2)Oc2ccccc2N4)cc1 | inactive | inactive | 5.09 | 
17 | Cn1c(=O)oc2cc(S(=O)(=O)Nc3ccccc3Oc3ccccc3Cl)ccc21 |  |  | 4.32 | 
18 | O=C(NCc1nc2ccccc2s1)c1cc(F)cc2c1OCOC2 | inactive | inactive | 3.12 | 

Row | SMILES | inhibition [1] | inhibition [2] | logP [3] | further results
19 | O=C(Nc1ccccc1)Nc1ccc(Oc2cccc(C(F)(F)F)c2)nc1 | inactive | inactive | 5.04 | 
20 | CC1=C(C(=O)N[n+]2cnc3cccc(F)c3c2N)Sc2ccccc2N1 | inactive | inactive | -0.39 | 
21 | Cc1noc(C)c1-c1nc(CN2C(=O)c3ccccc3S2(=O)=O)no1 | inactive | inactive | 0.51 | 
22 | O=C1c2ccccc2S(=O)(=O)N1C[C@@H]1CC(c2ccccc2Cl)=NO1 | inactive | inactive | 2.71 | 
23 | C[C@@H](CS(=O)(=O)Nc1ccc2c(c1)oc(=O)n2C)c1ccccc1 |  |  | 3.06 | 
24 | O=c1[nH]c2ccc(S(=O)(=O)Nc3cccc(F)c3)cc2o1 |  |  | 2.06 | inhibition [4]: inactive; inhibition [5]: Active; inhibition [6]: Active
25 | Cn1c(=O)oc2cc(S(=O)(=O)Nc3cccc4cccnc34)ccc21 |  |  | 1.94 | 
26 | c1ccc2c(c1)Nc1nc3ccccc3nc1O2 | inactive | inactive | 3.46 | 
27 | CCN(c1ccccc1)S(=O)(=O)c1ccc2[nH]c(=O)oc2c1 |  |  | 3 | inhibition [7]: inactive; inhibition [8]: Active; inhibition [9]: Active
28 | N#Cc1ccc(S(=O)(=O)N2CCNC(=O)[C@H]2CC(=O)Nc2cc(Cl)ccc2Cl)cc1 | inactive | inactive | 3.54 | 
29 | Cn1c(=O)oc2cc(S(=O)(=O)Nc3ccccc3NC(=O)c3ccc(C(C)(C)C)cc3)ccc21 |  |  | 4.54 | inhibition [7]: inactive
30 | O=C1c2ccccc2S(=O)(=O)N1CCS(=O)(=O)c1ccc(Cl)cc1Cl | inactive | inactive | 2.69 | 
31 | Cc1nc(-c2cnccn2)sc1C(=O)N1CCN(C2c3ccccc3-c3ccccc32)CC1 | inactive | inactive | 3.86 | 
32 | C/C(=N/Nc1nnc(-c2ccccc2)c(-c2ccccc2)n1)c1ccco1 | inactive | inactive | 4.36 | 
33 | O=C(NNc1cc(C(F)(F)F)nc2ccccc12)Nc1cccc(Cl)c1 | inactive | inactive | 5.14 | 
34 | Cc1c(S(=O)(=O)N2CCN(C3c4ccccc4-c4ccccc43)CC2)cnn1-c1ccccc1 | inactive | inactive | 4.13 | 
35 | N#Cc1ccc(N2CCN(S(=O)(=O)c3cccc4nonc34)CC2)cc1 | inactive | inactive | 2.51 | 
